# V1aR counter: V1a receptor agonism, counter-screen for OXTR agonists | CHO-V1R cells, Fluo-8 calcium fluorescence, agonist mode; 0% DMSO, 100% 3 nM vasopressin | P37288 | 320,000 compounds, 0.25% hits | activation, % at 3 µM;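 active = activation above the mean activation of all tested compounds plus 3 SD, per screening run, cut at about 20% in these data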;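 also: signal is peak over basal fluorescence ratio across a 100 second FLIPR read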
# TAAR1 antagonist: human TAAR1 antagonism | Q96RJ0 | CHO RD-HGA16 TAAR1, Fluo-8 calcium fluorescence, antagonist | inhibition, % at 3 µM | 360,000 compounds, 1.5% hits;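 active = inhibition above a per-plate cutoff, the mean inhibition of test compounds on that plate plus 3 SD, cut at about 49% in these data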;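 also: 0% = DMSO plus EC80 beta-PEA response and 100% = DMSO alone without agonist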
# Target sequence (Q96RJ0 whole entry, looked up): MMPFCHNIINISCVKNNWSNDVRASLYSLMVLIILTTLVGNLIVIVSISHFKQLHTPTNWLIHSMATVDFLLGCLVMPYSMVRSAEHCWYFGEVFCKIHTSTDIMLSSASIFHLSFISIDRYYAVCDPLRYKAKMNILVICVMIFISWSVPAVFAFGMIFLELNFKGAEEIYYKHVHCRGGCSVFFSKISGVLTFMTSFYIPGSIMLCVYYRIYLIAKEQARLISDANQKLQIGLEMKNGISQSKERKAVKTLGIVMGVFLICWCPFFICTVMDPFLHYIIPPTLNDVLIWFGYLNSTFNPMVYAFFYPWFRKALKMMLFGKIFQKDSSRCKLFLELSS
#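 Assay system: CHO-derived RD-HGA16 cells stably expressing human TAAR1 plus Gα16. Timing: 140 s kinetic read after compound, 140 s after agonist. Technique: kinetic Fluo-8 calcium fluorescence measurement. Measure: % inhibition of agonist calcium response.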
# TAAR1 agonist: human TAAR1 agonism; CHO RD-HGA16 TAAR1, Fluo-8 calcium fluorescence; vehicle wells 0%, saturating PEA agonist 100%; Q96RJ0; activation, % at 3 µM; AID 624467; 360,000 compounds, 0.99% hits;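 active = activation above the mean activation of all test compounds in the run plus 3 SD, cut at about 38% in these data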
#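 Test system: RD-HGA16 (CHO) cells co-expressing Gα16 and hTAAR1 / Benchmarks: DMSO vehicle as 0%, PEA at EC100 as 100% / Repeats: no replicates (n 1) / Measure: % activation from peak over basal fluorescence ratio, DMSO-to-PEA scaled / Timing: 17-24 h plating, Fluo-8 75 min 37 °C, 30 min RT / Technique: kinetic Fluo-8 calcium fluorescence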
# OXTR agonist: agonists of human oxytocin receptor. CHO-OTR cells, Fluo-8 calcium fluorescence; normalized: DMSO 0%, oxytocin 100%. activation, % at 3 µM. 320,000 compounds, 0.32% hits. AID 2435;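 active = activation above the mean of all tested compounds plus 3 SD, cutoff set per screening run, cut at about 20% in these data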;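 also: peak over basal fluorescence ratio from a 100 s FLIPR kinetic read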
# Target sequence (P30559 whole entry, looked up): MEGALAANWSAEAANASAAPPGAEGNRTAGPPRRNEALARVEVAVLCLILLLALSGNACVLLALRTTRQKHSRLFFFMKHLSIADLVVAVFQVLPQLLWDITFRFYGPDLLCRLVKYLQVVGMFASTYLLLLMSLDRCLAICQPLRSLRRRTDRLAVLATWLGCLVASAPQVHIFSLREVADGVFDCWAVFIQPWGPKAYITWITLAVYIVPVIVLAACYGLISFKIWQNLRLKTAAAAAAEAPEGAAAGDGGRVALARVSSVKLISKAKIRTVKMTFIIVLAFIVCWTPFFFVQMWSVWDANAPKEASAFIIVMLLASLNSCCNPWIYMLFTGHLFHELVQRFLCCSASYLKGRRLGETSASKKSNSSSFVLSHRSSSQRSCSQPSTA
# OXTR potentiator: human OXTR potentiation | P30559 | CHO-OTR cells, Fluo-8 calcium fluorescence, potentiator mode; 0% = oxytocin EC15, 100% = EC100 | activation, % at 3 µM | 320,000 compounds, 0.061% hits;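 active = activation above that plate's cutoff, the mean activation of tested compounds plus 3 SD, cut at about 6.6% in these data, passing the limit was not always enough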;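 also: 100% uses oxytocin at 75 nM as the full agonist control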
#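 Replication – single well per compound, singlicate · Assay system – CHO cell line stably expressing human OTR · Timing – 6 min pre-incubation, 100 s read · Measure – normalized max/min fluorescence ratio, % activation · Doses – 3.0 µM, one dose · Detection – Fluo-8 calcium dye fluorescence · Probe or stimulus – oxytocin near EC15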
# Active calls of the source: *; · = no result given. An excerpt weighted towards active compounds, which were near 2.3% of everything screened.
SMILES,V1aR counter,TAAR1 antagonist,TAAR1 agonist,OXTR agonist,OXTR potentiator
CCOC(=O)N1CCN(C(=O)C[C@@H]2C[C@@]3(C(=O)OC)CC(C)(C)CC=C3N(Cc3ccc4c(c3)OCO4)C2=O)CC1,·,-16.5,0.9,·,·
O=C(COc1ncnc2cc([N+](=O)[O-])ccc12)NC(=O)NC1CCCCC1,1.3,-1.8,40.6*,1.4,-6.4
CC1CCC(CN2C(Nc3ccccc3)=NC[C@@H]2Cc2ccccc2)CC1 (some centres undefined),5.7,14.6,44.3*,7.8,-7.7
Cc1c(C(=O)NCCc2ccccc2)oc2ccc(S(=O)(=O)N3CCOCC3)cc12,7.0,28.9,38.1*,2.5,-8.1
c1ccc(C[C@H]2CN=C(Nc3ccccc3)N2CC2CCCCC2)cc1,3.6,1.3,41.2*,2.9,-6.3
C#CCNC(=O)C1=C[C@@H](c2csc3ccccc23)C[C@@H](OCc2ccc(CO)cc2)O1,4.2,53.7*,20.0,1.8,-22.2
CCOc1ccc(S(=O)(=O)NCCC(=O)OCC(=O)c2ccc[nH]2)cc1,5.0,0.7,5.6,5.2,-7.6
O=C(CC(NC(=O)OCc1ccccc1)C(=O)OCc1ccccc1)OCc1ccccc1 (centres undefined),·,58.8*,3.5,·,·
Cc1cc2nc3c(=O)[nH]c(=S)[nH]c3nc2cc1NC(=O)C(F)(F)F,80.0*,-3.5,10.9,55.0*,-16.7
C=CCN1C(=O)c2ccc(C(=O)N(C)CC(=O)Nc3cccc(F)c3)cc2C1=O,4.2,-12.4,2.6,2.3,1.1
O=C(CCSCCC(=O)NN=Cc1ccccc1O)NN=Cc1ccccc1O,·,48.0,43.6*,·,·
CCc1ccc(OCC(=O)NNC(=S)NC(=O)C2CC2)c(Br)c1,·,9.3,40.0*,·,·
CC(=O)c1cccc(NC(=O)COc2nsnc2N2CCOCC2)c1,4.5,4.3,6.8,2.7,-5.9
Cc1ccccc1C(=O)Nc1ccc(C(=O)O)cc1NC(=O)c1ccccc1C,0.5,-7.1,5.6,-0.2,-12.0
COc1ccc(NC(=O)C2(C)Cc3c(-c4ccc(C(N)=O)cc4)ccnc3O2)cc1OC (centres undefined),·,-30.4,0.1,·,·
Cc1sc2c3ccsc3ccc2[n+]1C,0.9,1.5,26.0,0.4,-1.4
COc1cccc2c1C(=O)c1c(O)c3c(c(O)c1C2=O)C[C@](O)(C(C)=O)C[C@H]3O[C@@H]1C[C@@H](N)[C@@H](O)[C@@H](C)O1,21.2*,8.8,8.0,16.3,-8.0
c1ccc(-c2cc3nc(NCc4cccs4)ccn3n2)cc1,·,-0.8,4.5,·,·
COc1ccccc1N1CCN(c2ccc3c(c2)S(=O)(=O)c2cccc(C(=O)NCc4ccc(F)cc4)c2C3=O)CC1,·,56.5*,8.0,·,·
COc1ccc(N2CCN(C(=O)CCCCCn3c(=S)[nH]c4cc5c(cc4c3=O)OCO5)CC2)cc1,0.8,·,·,-1.3,0.7
Cc1ccc(NS(=O)(=O)c2ccc(C3CCCCC3)cc2)cc1,16.6,59.1*,14.2,8.2,-12.2
C[N+](C)(CCOc1ccccc1)Cc1ccccc1,·,-13.5,8.4,·,·
CC(C)Oc1cc(F)ccc1-c1cc(C(=O)Nc2ccccc2)[nH]n1,·,54.2*,0.1,·,·
COCCCNC(=O)c1oc2ccc(S(=O)(=O)N3CCOCC3)cc2c1C,0.5,5.7,6.8,-0.4,-0.4
COc1ccc(F)cc1-c1cc(NC=O)c2ncc(-c3cc(OC)c(OC)c(OC)c3)n2c1,·,76.8*,48.4*,·,·
SMILES,V1aR counter,TAAR1 antagonist,TAAR1 agonist,OXTR agonist,OXTR potentiator
CC(C)c1ccc(NC(=O)Nc2nc(C(N)c3ccccc3)cs2)cc1 (centres undefined),·,9.9,45.1*,·,·
COc1ccc(S(=O)(=O)N(C)C[C@H]2OCc3cn(nn3)CCCC(=O)N([C@H](C)CO)C[C@@H]2C)cc1,·,-2.0,0.7,·,·
COc1cc(NC(=O)c2ccnc(N)c2)cc(C(=O)Nc2cccc(C(F)(F)F)c2)c1,-0.1,30.3,11.4,0.0,-5.4
Cc1ccc(C)c(OCCCN2CCc3ccccc3C2)c1,-0.5,-13.1,39.2*,-0.3,-0.3
CCN1C(=NCC2CC2)N[C@@H](c2cccc(C(F)(F)F)c2)C(C(=O)OC)=C1C,1.9,·,·,4.2,-1.1
C=CC[C@H](CC(=O)N(CCO)Cc1ccccc1)C(=O)NC[C@H](OC(=O)[C@@H](CC=C)CC(=O)OC(C)(C)C)c1ccccc1,-0.6,49.0*,12.5,-1.1,-7.3
O=C(NCCN1C(=O)S/C(=C/c2cccnc2)C1=O)c1cccs1,0.7,3.0,0.9,0.3,-2.8
COC(=O)C1=C(C)N(Cc2ccc(C(F)(F)F)cc2)C(=NCc2ccc3c(c2)OCO3)NC1c1ccccc1 (centres undefined),·,34.6,32.0,·,·
Cc1cc(C2=NNC(=NC3CC3)SC2)c(C)n1-c1c(C)n(C)n(-c2ccccc2)c1=O,-0.2,2.2,2.7,0.5,-12.5
CSC1=C(C#N)C(c2ccccc2Cl)C(C(=O)c2cccs2)C(O)(C(F)(F)F)N1 (centres undefined),1.9,50.9*,8.5,-0.2,-5.4
O=[N+]([O-])c1cccc(C2NCC(c3ccccc3Cl)c3c2[nH]c2ccccc32)c1 (centres undefined),345.3*,14.5,14.1,242.7*,-21.8
C[C@@H]1CNC(=O)c2c(C(=O)N(C)Cc3ccccc3)ncn21,·,-10.2,3.7,·,·
O=C(NC1CCCCC1)c1cc(-c2cccs2)on1,2.6,-10.4,39.5*,-0.2,-5.5
COc1cccc(CC(=O)Nc2nc(-c3ccc(F)c(F)c3)cs2)c1,2.2,52.1*,3.9,0.7,-9.8
COc1cc(CNCCc2ccccc2)ccc1OCC(N)=O,0.6,3.1,3.0,-0.2,-2.7
O=C(NC(=S)NNC(=O)c1ccco1)c1ccccc1,2.4,-6.4,7.4,-1.2,-7.1
O=C(OCn1ncc(Cl)c(Cl)c1=O)c1ccccc1Cl,-2.0,12.3,17.8,-2.0,17.0*
CCCCCCCCn1c2c(c(=N)c3ccccc31)CCC2,·,13.4,7.6,·,·
CC(Sc1nc(N)cc(N)n1)C(=O)NCCC1=CCCCC1 (centres undefined),0.2,15.0,38.4*,0.5,5.7
Cc1cccc(N2CCN(C(=O)C3CCN(c4nnc(-n5cccc5)s4)CC3)CC2C)c1 (centres undefined),5.2,49.0*,6.6,-0.7,-6.7
CCOC(=O)C(NCc1ccc2c(c1)OCO2)(NC(=O)CC)C(F)(F)F (centres undefined),-0.1,-8.3,3.9,0.3,-5.6
CC(=O)C1=C(O)C(CSCc2ccccc2)N(C)C1=O (centres undefined),·,-3.0,2.5,·,·
CN(C)S(=O)(=O)c1ccc(-c2ccccc2)cc1,6.1,5.2,28.4,5.1,-23.2
O=C(NCc1cccc(F)c1)c1cccc2c1C(=O)c1ccc(N3CCCC3)cc1S2(=O)=O,26.2*,·,·,20.0*,-7.4
COCCCn1c(SCCc2ccccc2)nc2cc(OC)c(OC)cc2c1=N,-1.6,55.7*,11.4,-2.4,-9.7
COc1ccc(/C=N/NC(=O)CCCOc2ccc(Cl)cc2Cl)cc1[N+](=O)[O-],0.1,48.8*,10.7,0.1,-6.9
